Values joined by “and” are separate entries in the source; they are usually repeats but may differ in a detail not shown here. Identical values can stand only once.
What was measured:
[1] = organism: Mus musculus; assay: Percentage increase in lifespan of treated animals(at the optimal dose) compared to controls. Average lifespan of control animals was 11 days (P388).; type: functional
[2] = tested on: Nucleic Acid; assay: Displacement of ethidium from poly(dA/T) or poly(dG/C)-DNA; type: nucleic-acid assay
Method in brief: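 Association constants (M⁻¹) for binding to poly[d(AT)] and poly[d(GC)] measured by ethidium displacement, assuming ligand and ethidium compete for intercalation sites; reported as log K.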

[3] = tested on: L1210; assay: Compound concentration that reduces cell growth of L1210 leukemia cultures to 50% of controls after 70h.; type: functional, cell-based; conditions: Mus musculus, L1210, 70 h
[4] = tested on: Mus musculus; assay: Optimal dose administered intraperitoneally on days 1,5 and 9 after intraperitoneal inoculation of P388 leukemia cells.; type: functional
[5] = organism: Mus musculus; assay: Percentage increase in lifespan of treated animals(at the optimal dose) compared to controls. Average lifespan of control animals was 17 days (Lewis lung carcinoma cells).; type: functional
[6] = tested on: Mus musculus; assay: Optimal dose administered intraperitoneally on days 5,9 and 13 after intravenous inoculation of lewis lung carcinoma cells.; type: functional
[7] = Ionization constant of chromophore measured by UV spectroscopy in 20% dimethylformamide.; type: physicochemical
Method in brief: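 Chromophore pKa measured by UV spectroscopy in 20% dimethylformamide.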

[8] = tested on: Mus musculus; assay: Percentage increase in lifespan of treated animals(at 100 mg/kg optimal dose) compared to controls. Average lifespan of control animals was 17 days (Lewis lung carcinoma cells).

In the case of `CN(C)CCNC(=O)c1cccc2cccnc12`, the ILS max [1] is reported as <20%, the Log K [2] is reported as 5.12 and 5.17 and the IC50 [3] is reported as > 25000 nM. The OD [4] was 100 mg/kg.

`CN(C)CCNC(=O)c1cc(-c2ccccc2)cc2cccnc12` showed an ILSmax [5] of 31, an ILSmax [1] of 29 and an OD [6] of 100 mg/kg. For the same compound, the Log K [2] was 6.12 and 5.96, the IC50 [3] was 910 nM and the OD [4] was 65 mg/kg. The pKa [7] was 2.93.

For `CN(C)CCNC(=O)c1cccc2cc(-c3ccccc3)cnc12`, the ILS max [5] was <40%, the ILS max [1] was 27% and the OD [6] was 100 mg/kg. For the same compound, the Log K [2] was 5.68 and 5.7, the IC50 [3] was 2600 nM and the OD [4] was 100 mg/kg. It also gave a pKa [7] of 2.58.

With `CN(C)CCNC(=O)c1cccc2c(-c3ccccc3)ccnc12` the ILS max [1] was <20%, the Log K [2] was 4.73 and 4.77 and the IC50 [3] was 14700 nM. For the same compound, the OD [4] was 150 mg/kg and the pKa [7] was 3.04.

`CN(C)CCNC(=O)c1cccc2ccc(-c3ccccc3)nc12` gave an ILS max [1] of 91%, an OD [6] of 100 mg/kg and an ILS max [8] of 70%. The Log K [2] was 5.97 and 5.92, the IC50 [3] was 1300 nM and the OD [4] was 100 mg/kg. It also gave a pKa [7] of 2.75.

Work on `CN(C)CCNC(=O)c1cccc2cc3ccccc3nc12` yielded an ILS max [1] of 91%, an OD [6] of 100 mg/kg and an OD [4] of 66 mg/kg.

In the case of `CN(C)CCNC(=O)c1ccc(-c2ccccc2)c2cccnc12`, the ILS max [1] is reported as <20%, the Log K [2] is reported as 4.74 and 4.79 and the IC50 [3] is reported as 13700 nM. It also gave an OD [4] of 100 mg/kg and a pKa [7] of 3.13.
